M4 PAM – potentiates acetylcholine response at human M4 receptor; hit rate 0.4% among 360,000; CHO-K1 hM4/Gqi5, Fluo-8 calcium fluorescence, ACh EC20; 0% = ACh EC20, 100% = maximal ACh; P08173; activation, % at 3 µM; AID 624126;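 active means activation above its plate's cutoff, the mean activation of sample wells plus 3 SD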
Target sequence (P08173 whole entry, looked up): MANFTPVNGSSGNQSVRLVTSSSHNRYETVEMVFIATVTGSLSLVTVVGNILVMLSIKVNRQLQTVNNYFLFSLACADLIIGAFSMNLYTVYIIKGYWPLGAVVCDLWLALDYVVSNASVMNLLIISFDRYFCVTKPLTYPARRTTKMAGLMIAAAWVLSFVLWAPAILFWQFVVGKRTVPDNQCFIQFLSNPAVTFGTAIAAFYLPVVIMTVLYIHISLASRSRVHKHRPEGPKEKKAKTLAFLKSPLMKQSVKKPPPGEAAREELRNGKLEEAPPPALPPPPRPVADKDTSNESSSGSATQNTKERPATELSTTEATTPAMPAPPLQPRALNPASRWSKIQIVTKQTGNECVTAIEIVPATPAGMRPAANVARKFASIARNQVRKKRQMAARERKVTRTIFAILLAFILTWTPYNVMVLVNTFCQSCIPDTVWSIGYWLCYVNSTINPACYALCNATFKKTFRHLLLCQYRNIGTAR
CHRM4 antagonist – CHRM4 antagonism in calcium assay. hit rate 0.73% among 360,000. inhibition, % at 3 µM. CHO-hM4 cells, ACh EC80, Fluo-8 calcium fluorescence;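 active means inhibition above its plate's cutoff, the mean inhibition of sample wells plus 3 SD, cut at about 27% in these data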;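 further: 0% = acetylcholine EC80 with DMSO and 100% = DMSO without agonist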
CHRM4 agonist – agonists of human muscarinic M4 receptor (CHRM4). activation, % at 3 µM. hit rate 0.14% among 360,000. CHO-K1 hM4/Gqi5, Fluo-8 calcium fluorescence; vehicle 0%, full acetylcholine response 100%. P08173;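 active means activation above the run mean over all test wells plus 3 SD, cut at about 32% in these data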;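 further: peak over basal fluorescence ratio per well then scaled between controls; 0% = DMSO wells and 100% = acetylcholine at EC100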
TAAR1 antag – human TAAR1 antagonism | CHO RD-HGA16 TAAR1, Fluo-8 calcium fluorescence, antagonist | inhibition, % at 3 µM | hit rate 1.5% among 360,000;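 active means inhibition above a per-plate cutoff, the mean inhibition of test compounds on that plate plus 3 SD, cut at about 49% in these data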;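 further: 0% = DMSO plus EC80 beta-PEA response and 100% = DMSO alone without agonist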
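Assay system: RD-HGA16 CHO cells with stable hTAAR1 and Gα16 / Reagent: EC80 β-phenethylamine stimulus / Doses: 3 µM, single point / Timing: dye loading 75 min at 37 °C, then 30 min room temperature / Measured by: Fluo-8 intracellular calcium dye fluorescence, real-time kinetic reads / Controls: vehicle wells and EC80 agonist wells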
TAAR1 ag – agonists of human TAAR1. Q96RJ0. CHO RD-HGA16 TAAR1, Fluo-8 calcium fluorescence; vehicle wells 0%, saturating PEA agonist 100%. activation, % at 3 µM. hit rate 0.99% among 360,000. AID 624467;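 active means activation above the mean activation of all test compounds in the run plus 3 SD, cut at about 38% in these data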
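Test system: RD-HGA16 (CHO) cells co-expressing Gα16 and hTAAR1 / Benchmarks: DMSO vehicle as 0%, PEA at EC100 as 100% / Repeats: no replicates (n 1) / Measure: % activation from peak over basal fluorescence ratio, DMSO-to-PEA scaled / Timing: 17-24 h plating, Fluo-8 75 min 37 °C, 30 min RT / Technique: kinetic Fluo-8 calcium fluorescence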
Active calls of the source: *; x = not tested or not shown. Compounds with a hit are over-represented: about 3% of the library has one in this group of screens.

SMILES	M4 PAM	CHRM4 antagonist	CHRM4 agonist	TAAR1 antag	TAAR1 ag
CCn1c(C)nc2cc(C(=O)NNC(=O)Nc3cccc(Cl)c3)ccc21	-1.4	-3.4	0.1	12.9	27.8
O=C(C(O)c1ccccc1)N1CCN(S(=O)(=O)c2ccc(F)c(F)c2)CC1 (configuration not stated)	-1.8	-1.2	2.9	-11.9	2.2
CCc1ccc(OC(C)C(=O)Nc2ccc(S(=O)(=O)Nc3nccs3)cc2)cc1 (configuration not stated)	11.0	0.6	19.2	54.9*	45.3*
Cc1ncc(CN2CCCC(C(=O)Nc3ccc(-c4ccco4)cc3)C2)n1C (configuration not stated)	-11.9	30.9*	0.6	-19.6	0.2
CC1=NNC(=O)/C1=C\c1cn(-c2ccccc2)nc1-c1cccs1	-18.9	60.1*	13.9	86.1*	37.3
CN1CCN(c2nc3c(c(=O)[nH]c(=O)n3C)n2CCSc2nc3ccccc3s2)CC1	0.8	-15.6	0.8	-0.2	0.6
CN1CCCN=C1COC(=O)C(O)(c1ccccc1)C1CCCCC1 (configuration not stated)	-18.2	99.2*	0.8	2.0	0.2
O=C(NCc1ccccc1)[C@H]1CCCN1C(=O)[C@H]1CCCN1C(=O)c1ccc(F)cc1	x	x	x	-13.1	2.0
COc1ccc(-c2ccc(C(=O)Nc3ccc(NC(C)=O)cc3)c3occc23)c(C)c1	0.7	-4.7	0.3	50.9*	14.3
CC(NC(=O)c1ccc(NC2=NC3CS(=O)(=O)CC3S2)cc1)c1ccccc1 (configuration not stated)	-17.9	94.4*	-0.3	-15.0	1.0
CCCCc1c(-c2cccc(Br)c2)ncn1CCc1ccccc1OC	-7.2	15.1	2.4	43.4	42.5*
O=C1c2[nH]c3ccccc3c2CC1N1C(=O)c2ccccc2C1=O (configuration not stated)	-10.6	8.9	13.9	51.7*	20.9
COc1ccc(C(CNC(=O)Cc2ccc(-c3ccccc3)cc2)N(C)C)cc1 (configuration not stated)	-2.0	-17.3	5.4	-17.9	5.2
Cc1cc(O)ccc1-c1cc(C(=O)NCc2ccc(F)cc2)[nH]n1	2.3	-24.2	15.2	32.3	49.0*
COC(=O)C[C@H]1CC[C@H](NC(=O)c2ccc(F)cc2)[C@@H](CO)O1	9.1	-11.7	1.4	-18.6	1.3
CCOC(=O)/C(=C/c1ccc(OC(=O)c2ccccc2)cc1)C(C)=O	21.2*	-1.4	1.4	14.4	5.6
CC(C)CN(C(=O)COC(=O)C1c2ccccc2Oc2ccccc21)C1CCS(=O)(=O)C1 (configuration not stated)	-4.0	-1.6	5.1	-4.6	4.9
Cc1noc(C)c1C(=O)OCC(=O)Nc1ccc(N2CCOCC2)cc1	20.1*	-7.1	0.7	11.8	-2.4
Cc1cc(C)cc([C@H]2C[C@]34CN(C(=O)OC(C)(C)C)S(=O)(=O)[C@H]3C[C@H]2O4)c1	x	x	x	2.9	-1.6
COc1ccccc1CCNC(=O)C(=O)NCC1OCCCN1S(=O)(=O)c1cc(C)ccc1C (configuration not stated)	-3.2	-6.3	8.6	4.9	5.8
O=C1c2ccccc2CCc2ccccc21	6.0	-5.8	-0.6	-2.3	2.0
CC(=NNc1nc2ccccc2s1)c1ccncn1	-2.4	58.2*	23.0	63.6*	34.0
CC(=O)c1sc(N/N=C\c2ccccc2O)nc1C	0.0	-7.4	3.8	15.5	41.8*
Cc1nn(CCOc2ccccc2)c(=O)n1-c1c(F)cccc1F	31.5*	30.7*	1.6	-2.4	12.6
O=C(NCc1ccccc1)[C@H]1CCCN1C(=O)[C@H]1CCCN1C(=O)c1ccc(Cl)cc1	x	x	x	-11.8	0.6
COc1ccc(-c2csc(NC(=O)CCn3cnc4ccccc4c3=O)n2)cc1OC	-26.1	23.7	13.7	55.2*	19.8
[N-]=[N+]=NC(c1ccccc1)C(NC(=O)c1cc(C(F)(F)F)cc(C(F)(F)F)c1)c1ccccc1 (configuration not stated)	-13.1	30.7*	17.5	41.2	10.2
CCc1ccccc1N(C(=O)c1snc(C(N)=O)c1N)C(C(=O)NCC1CCCO1)c1ccc(N(C)C)cc1 (configuration not stated)	5.7	-2.5	0.4	-7.0	-1.1

Screening results as filed in PubChem.
